NPR1 activator – GC-A stimulated cGMP production enhancers – HEK293 GC-A cells, cGMP TR-FRET, EC30 ANP, primary screen; Atrial natriuretic peptide receptor 1 (Homo sapiens), P16066; 0% at EC30 ANP, 100% saturating ANP; activation, % at 10 µM; actives 0.14% (n = 370,000); in the data active = activation above about 40%
NPR2 activator – human GC-B receptor activators, primary screen, HEK293 GC-B cells, cGMP TR-FRET, EC30 CNP; activation, % at 10 µM; AID 1920062, 2024; Atrial natriuretic peptide receptor 2 (Homo sapiens), P20594; actives 0.11% (n = 370,000); 0% at EC30 CNP, 100% saturating CNP;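 active = activation at 10 µM reaching about 35% in either raw or pattern-adjusted values, limit read from the data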
aDG glyco up – activators of alpha-DG glycosylation, primary screen, uHTS, Pro5-aDG cells, AlphaScreen. AID 624168, 2012. actives 0.22% (n = 360,000). alpha-DG glycosylation AlphaScreen (IIH6); 0% Pro5, 100% B10-LARGE cell signal. activation, % at 10 µM;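 active = activation of at least 8% versus controls, or a plate z-score of at least 8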;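 note: Pro5 are CHO cells carrying HIG-tagged alpha-DG that lacks glycosylation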
NR3A LBD binder – binders of NR3A ligand-binding domain, primary screen, biophysical, differential scanning fluorimetry, uHTS | Tm shift relative to glycine control, % at 25 µM | Glutamate receptor ionotropic, NMDA 3A (GRIN3A) ligand-binding domain | NR3A LBD differential scanning fluorimetry, Tm shift; 0% = protein alone, 100% = glycine-bound protein | actives 2.5% (n = 340,000) | AID 1259313, 2017;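 active = melting temperature shift of at least 10% of the positive control shift, at one fixed dose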
GASC-1 inh – inhibitors of GASC-1 histone demethylase, primary screen, biochemical, fluorescence, DELFIA europium. inhibition, % at 2.35 µM. actives 0.069% (n = 330,000). GST-JMJD2C(1-420) H3K9me3 demethylation;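 active = more than half of a compound's replicate wells show inhibition beyond 50%, single wells judged on their own value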;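 note: signal counts dimethyl H3K9 product captured on neutravidin plate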
Hep lipid drop – inhibitors of hepatocyte lipid droplet formation, primary screen, imaging, high-throughput imaging, BODIPY stain; AML12 mouse hepatocytes, oleate lipid droplets; inhibition, % at 6.5 µM; actives 0.4% (n = 240,000); AID 1656, 2009;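 active = lipid droplet intensity inhibited by at least 50%, with more than 500 cells counted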
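Test system: AML12 hepatocytes (mouse); reagent: oleate loading, 100 µM; dosing: one dose, 6.5 µM compound; incubation: overnight exposure; signal: fluorescence imaging, 20x objective, two fields per well; read-out basis: % inhibition of corrected integrated BODIPY droplet signal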
Lipid drop inh – hepatocyte lipid droplet accumulation inhibitors, confirmation, imaging, AML12 mouse hepatocytes, single concentration, high-content. shares compounds with Hep lipid drop. BODIPY lipid droplet imaging; droplets induced with 100 µM oleic acid. inhibition, % at 5.2 µM. actives 65% (n = 870);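 active = inhibition of lipid droplet metric at least 50%, with more than 300 cells in each of four replicates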
AML12 cytotox – AML12 hepatocyte cytotoxicity, counter-screen for hepatic lipid droplet formation project, imaging, DAPI nuclear morphology imaging | shares compounds with Hep lipid drop | AML12 mouse hepatocytes; stronger effect = higher value; cells fed 100 µM oleate overnight | z-score at 5 µM | actives 3% (n = 870); in the data active = z-score above about 6.3;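 note: compound exposure lasted overnight at 37 °C before fixation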
AML12 tox ATP – AML12 hepatocyte cytotoxicity, confirmation, cytotoxicity control for hepatic lipid droplet formation project, cell-based, single concentration; shares compounds with Hep lipid drop; AML12 mouse hepatocyte viability, ATP luminescence; cells loaded with 100 µM oleic acid; cytotoxicity, % at 50 µM; 530 tested, under 10 active; AID 463219, 2010;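 active = cytotoxicity above 50% in each of four replicates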;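 note: compound exposure lasted overnight at 37 °C before the ATP read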
Each line names hits and unclear results; the compound was inactive in the other large screens (follow-up assays come after a bar, where shown). The list is not random: actives were taken first. Their share in the collection is about 3%.

C/C=C(/C)C(=O)O[C@@H]1[C@H](OC(=O)C=C(C)C)c2c(ccc3ccc(=O)oc23)OC1(C)C	Hep lipid drop 54 | Lipid drop inh inactive | AML12 cytotox inactive
N/C(Cc1ccc(Cl)cc1Cl)=N\OC(=O)c1ccc(Br)o1	Hep lipid drop 57 | Lipid drop inh inactive | AML12 cytotox inactive
CCN(CC)S(=O)(=O)c1ccc(C(=O)NCc2ccc3[nH]c4c(c3c2)CCCC4)cc1	Hep lipid drop 85 | Lipid drop inh 90 | AML12 cytotox inactive | AML12 tox ATP inactive
COc1ccc(Cl)cc1NC(=O)Nc1ccc(C(=O)N2CCCC2)cc1	Hep lipid drop 56 | Lipid drop inh 77 | AML12 cytotox inactive | AML12 tox ATP inactive
CCc1ccc(C(=O)CSc2nc3cc(S(=O)(=O)N4CCOCC4)ccc3n2CC)cc1	Hep lipid drop 115 | Lipid drop inh inactive | AML12 cytotox inactive
CCCCCC(O)(c1ccc(OCC)cc1)C(CN1CCOCC1)c1ccccc1 (stereo unspecified)	Hep lipid drop 54 | Lipid drop inh 73 | AML12 cytotox inactive | AML12 tox ATP inactive
CCOc1ccc(CCNC(=O)Cn2cccc2C(=O)c2ccccc2)cc1OCC	GASC-1 inh inconclusive, Hep lipid drop 84 | Lipid drop inh 109 | AML12 cytotox inactive | AML12 tox ATP inactive
CC(C)c1[nH]nc2c1C(c1ccc(Br)cc1)NC2=O (stereo unspecified)	none (no result: aDG glyco up, NR3A LBD binder, GASC-1 inh, Hep lipid drop)
O=C(CN1C2=NCCCN2c2ccccc21)c1cccc(Br)c1	none
Cc1occc1C(=O)N/N=C/c1ccc(-c2ccccc2)cc1	none
CN(C)S(=O)(=O)c1cccc(NC(=O)CN2C(=O)NC(Cc3c[nH]c4ccccc34)C2=O)c1 (stereo unspecified)	none
Cc1[nH]n(-c2ccccc2)c(=O)c1N=Nc1cccc(Cl)c1	Hep lipid drop 64 | Lipid drop inh 101 | AML12 cytotox inactive | AML12 tox ATP inactive
O=C(COC(=O)c1ccc(O)cc1O)N=c1sccn1Cc1ccccc1Cl	none (no result: Hep lipid drop)
COc1ccc(C)cc1NC(=O)CCNS(=O)(=O)c1cccc(C(F)(F)F)c1	Hep lipid drop 55 | Lipid drop inh 83 | AML12 cytotox inactive | AML12 tox ATP inactive
CCC[C@H]1[C@@H](OC(=O)NCc2ccc(Cl)c(Cl)c2)CC[C@@]23CCCN2C(=O)CCC[C@@H]13	none (no result: aDG glyco up, NR3A LBD binder, GASC-1 inh, Hep lipid drop)
C=CCNC(=S)NNc1nc2c(c(=O)[nH]1)C1(CCCC1)Cc1ccccc1-2	none
CCOc1ccc(CCNC(=O)Cn2nc(C)n3cccc3c2=O)cc1OCC	Hep lipid drop 79 (no result: NPR1 activator, NPR2 activator) | Lipid drop inh 104 | AML12 cytotox inactive | AML12 tox ATP inactive
CCN(CC(=O)NC(=O)NC1CCCC1)Cc1ccccc1	none (no result: Hep lipid drop)
COc1cccc(/C=C2\CC3(OC(=O)c4ccc(Cl)cc4)CCCN2C3)c1 (stereo unspecified)	none (no result: aDG glyco up, NR3A LBD binder, GASC-1 inh, Hep lipid drop)
CCOc1ccc(CCNC(=O)CN2C(=O)NC(CCSC)C2=O)cc1OCC (stereo unspecified)	Hep lipid drop 85 | Lipid drop inh 100 | AML12 cytotox inactive | AML12 tox ATP inactive
NC(=O)COC(=O)c1cc(=O)[nH]c2ccc(S(=O)(=O)Nc3ccc(F)cc3)cc12	none
